≈ marks a conversion by molar mass, not a printed value.
Key:
Pichia kudriavzevii [1] = assay: Inhibition of Candida krusei ATCC 6258 growth for 24 hours in vitro.; assay type: functional; conditions: Pichia kudriavzevii, ATCC 6258, 24 h; read-out: MIC
Summary of the method: (§1)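 NCCLS M27-A broth microdilution in RPMI 1640 with L-glutamine and 0.165 M MOPS, pH 7.0. Isolates kept on Sabouraud dextrose agar. Inoculum 5 × 10^3 cfu/mL final. Compounds were diluted in DMSO (≤2% final) and tested in 2-fold dilutions of 1000–0.24 µmol/L. Incubation at 35 °C, OD540 read at 24 and 48 h. MIC = 80% growth inhibition versus control; assays run twice in duplicate.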

Trichosporon beigelii [2] = assay: Inhibition of Trichosporon beigelli 1188 for 24 hours in vitro.; assay type: functional; conditions: Trichosporon beigelii, 24 h; read-out: MIC
Summary of the method: (§2)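 Microdilution following NCCLS M27-A. Medium: RPMI 1640 with L-glutamine, 0.165 M MOPS, pH 7.0. Final inoculum 5 × 10^3 cfu/mL. Compounds dissolved in DMSO, final ≤2%, serially halved from 1000 to 0.24 µmol/L. Incubated at 35 °C and read at 24 and 48 h. MIC defined as 80% inhibition of control growth; run twice in duplicate.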

Candida parapsilosis [3] = assay: Inhibition of Candida parapsilosis ATCC 22019 growth for 24 hours in vitro.; assay type: functional; conditions: Lodderomyces parapsilosis, ATCC 22019, 24 h; read-out: MIC; summary of the method: as §1
Pichia kudriavzevii [4] = assay: Inhibition of Candida krusei E28 growth for 48 hours in vitro.; assay type: functional; conditions: Pichia kudriavzevii, 48 h; read-out: MIC; summary of the method: as §1
Lichtheimia corymbifera [5] = assay: In vitro inhibition of Absidia corymbifera 272 growth for 24 hours.; assay type: functional; conditions: Lichtheimia corymbifera, 24 h; read-out: MIC
Summary of the method: (§3)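 Filamentous isolates tested by microdilution per NCCLS M27-A in RPMI 1640 plus L-glutamine, buffered with 0.165 M MOPS to pH 7.0. Final inoculum 5 × 10^3 cfu/mL. Compounds in DMSO (final ≤2%), 2-fold series over 1000–0.24 µmol/L. Plates held at 35 °C and read visually after 24 and 48 h. MIC taken as 80% inhibition of control growth; determined twice in duplicate.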

Candida parapsilosis [6] = assay: Inhibition of Candida parapsilosis ATCC 22019 growth for 48 hours in vitro.; assay type: functional; conditions: Lodderomyces parapsilosis, ATCC 22019, 48 h; read-out: MIC; summary of the method: as §1
Candida albicans [7] = assay: Inhibition of Candida albicans ATCC 90028 for 48 hours in vitro.; assay type: functional; conditions: Candida albicans, ATCC 90028, 48 h; read-out: MIC; summary of the method: as §1
Clavispora lusitaniae [8] = assay: Inhibition of Candida lusitaniae 2446/I growth for 48 hours in vitro.; assay type: functional; conditions: Clavispora lusitaniae, 48 h; read-out: MIC; summary of the method: as §1
Pichia kudriavzevii [9] = assay: Inhibition of Candida krusei E28 growth for 24 hours in vitro.; assay type: functional; conditions: Pichia kudriavzevii, 24 h; read-out: MIC; summary of the method: as §1
Clavispora lusitaniae [10] = assay: Inhibition of Candida lusitaniae 2446/I growth for 24 hours in vitro.; assay type: functional; conditions: Clavispora lusitaniae, 24 h; read-out: MIC; summary of the method: as §1
Aspergillus fumigatus [11] = assay: Inhibition of Aspergillus fumigatus 231 growth for 48 hours in vitro.; assay type: functional; conditions: Aspergillus fumigatus, 48 h; read-out: MIC; summary of the method: as §3
Pichia kudriavzevii [12] = assay: Inhibition of Candida krusei ATCC 6258 growth for 48 hours in vitro.; assay type: functional; conditions: Pichia kudriavzevii, ATCC 6258, 48 h; read-out: MIC; summary of the method: as §1
Nakaseomyces glabratus [13] = assay: Inhibition of Candida glabrata 20/I growth for 24 hours in vitro.; assay type: functional; conditions: Nakaseomyces glabratus, 24 h; read-out: MIC; summary of the method: as §1
Candida tropicalis [14] = assay: Inhibition of Candida tropicalis 156 growth for 24 hours in vitro.; assay type: functional; conditions: Candida tropicalis, 24 h; read-out: MIC; summary of the method: as §1
Aspergillus fumigatus [15] = assay: Inhibition of Aspergillus fumigatus 231 growth for 24 hours in vitro.; assay type: functional; conditions: Aspergillus fumigatus, 24 h; read-out: MIC; summary of the method: as §3
Lichtheimia corymbifera [16] = assay: In vitro inhibition of Absidia corymbifera 272 growth for 48 hours.; assay type: functional; conditions: Lichtheimia corymbifera, 48 h; read-out: MIC; summary of the method: as §3
[17] = Inhibition of Trichophyton mentagrophytes 445 growth for 120 hours in vitro.; assay type: functional, Arthroderma benhamiae; conditions: Trichophyton benhamiae, 120 h; read-out: MIC
Summary of the method: (§4)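 Dermatophyte grown in MOPS-buffered (0.165 M, pH 7.0) RPMI 1640 containing L-glutamine, in an M27-A microdilution format. Inoculum 5 × 10^3 cfu/mL final. Compounds from DMSO stocks (≤2% final), 2-fold dilutions 1000–0.24 µmol/L. Incubated at 35 °C, growth judged visually at 72 and 120 h. MIC endpoint is 80% inhibition relative to control; measured twice in duplicate.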

Nakaseomyces glabratus [18] = assay: Inhibition of Candida glabrata 20/I growth for 48 hours in vitro.; assay type: functional; conditions: Nakaseomyces glabratus, 48 h; read-out: MIC; summary of the method: as §1
Trichosporon beigelii [19] = assay: Inhibition of Trichosporon beigelli 1188 for 48 hours in vitro.; assay type: functional; conditions: Trichosporon beigelii, 48 h; read-out: MIC; summary of the method: as §2
Candida albicans [20] = assay: Inhibition of Candida albicans ATCC 44859 growth for 48 hours in vitro.; assay type: functional; conditions: Candida albicans, ATCC 44859, 48 h; read-out: MIC; summary of the method: as §1
Candida tropicalis [21] = assay: Inhibition of Candida tropicalis 156 growth for 48 hours in vitro.; assay type: functional; conditions: Candida tropicalis, 48 h; read-out: MIC; summary of the method: as §1
Candida albicans [22] = assay: Inhibition of Candida albicans ATCC 90028 for 24 hours in vitro.; assay type: functional; conditions: Candida albicans, ATCC 90028, 24 h; read-out: MIC; summary of the method: as §1
Candida albicans [23] = assay: Inhibition of Candida albicans ATCC 44859 growth for 24 hours in vitro.; assay type: functional; conditions: Candida albicans, ATCC 44859, 24 h; read-out: MIC; summary of the method: as §1
[24] = Inhibition of Trichophyton mentagrophytes 445 growth for 72 hours in vitro.; assay type: functional, Arthroderma benhamiae; conditions: Trichophyton benhamiae, 72 h; read-out: MIC; summary of the method: as §4

For `CC(C)(C)C(=O)OCC1C=C(c2ccc(Br)cc2)C(=O)O1` (stereo not drawn), the MIC (Pichia kudriavzevii [1]) was 3.91 µM (≈ 1.38 µg/mL), the MIC (Trichosporon beigelii [2]) was 7.81 µM (≈ 2.76 µg/mL) and the MIC (Candida parapsilosis [3]) was 3.91 µM (≈ 1.38 µg/mL). It also gave an MIC (Pichia kudriavzevii [4]) of 7.81 µM (≈ 2.76 µg/mL), an MIC (Lichtheimia corymbifera [5]) of 7.81 µM (≈ 2.76 µg/mL) and an MIC (Candida parapsilosis [6]) of 15.6 µM (≈ 5.52 µg/mL). The MIC (Candida albicans [7]) was 7.81 µM (≈ 2.76 µg/mL), the MIC (Clavispora lusitaniae [8]) was 7.81 µM (≈ 2.76 µg/mL) and the MIC (Pichia kudriavzevii [9]) was 7.81 µM (≈ 2.76 µg/mL). For the same compound, the MIC (Clavispora lusitaniae [10]) was 3.91 µM (≈ 1.38 µg/mL), the MIC (Aspergillus fumigatus [11]) was 3.91 µM (≈ 1.38 µg/mL) and the MIC (Pichia kudriavzevii [12]) was 7.81 µM (≈ 2.76 µg/mL). For the same compound, the MIC (Nakaseomyces glabratus [13]) was 1.95 µM (≈ 0.689 µg/mL), the MIC (Candida tropicalis [14]) was 7.81 µM (≈ 2.76 µg/mL) and the MIC (Aspergillus fumigatus [15]) was 0.98 µM (≈ 0.346 µg/mL). It also gave an MIC (Lichtheimia corymbifera [16]) of 15.6 µM (≈ 5.52 µg/mL), an MIC [17] of 3.91 µM (≈ 1.38 µg/mL) and an MIC (Nakaseomyces glabratus [18]) of 1.95 µM (≈ 0.689 µg/mL). For the same compound, the MIC (Trichosporon beigelii [19]) was 7.81 µM (≈ 2.76 µg/mL), the MIC (Candida albicans [20]) was 1.95 µM (≈ 0.689 µg/mL) and the MIC (Candida tropicalis [21]) was 7.81 µM (≈ 2.76 µg/mL). For the same compound, the MIC (Candida albicans [22]) was 1.95 µM (≈ 0.689 µg/mL), the MIC (Candida albicans [23]) was 0.49 µM (≈ 0.173 µg/mL) and the MIC [24] was 1.95 µM (≈ 0.689 µg/mL).

Compound `COc1ccc(C2=CC(COC(=O)c3ccc(Cl)cc3)OC2=O)cc1` (stereo not drawn) has an MIC (Pichia kudriavzevii [1]) of 31.2 µM (≈ 11.2 µg/mL), an MIC (Trichosporon beigelii [2]) of over 125 µM and an MIC (Candida parapsilosis [3]) of 62.5 µM (≈ 22.4 µg/mL). For the same compound, the MIC (Pichia kudriavzevii [4]) was 62.5 µM (≈ 22.4 µg/mL), the MIC (Lichtheimia corymbifera [5]) was 31.2 µM (≈ 11.2 µg/mL) and the MIC (Candida parapsilosis [6]) was over 125 µM. For the same compound, the MIC (Candida albicans [7]) was 62.5 µM (≈ 22.4 µg/mL), the MIC (Clavispora lusitaniae [8]) was 125 µM (≈ 44.8 µg/mL) and the MIC (Pichia kudriavzevii [9]) was 31.2 µM (≈ 11.2 µg/mL). The MIC (Clavispora lusitaniae [10]) was 62.5 µM (≈ 22.4 µg/mL), the MIC (Aspergillus fumigatus [11]) was 125 µM (≈ 44.8 µg/mL) and the MIC (Pichia kudriavzevii [12]) was 62.5 µM (≈ 22.4 µg/mL). The MIC (Nakaseomyces glabratus [13]) was 62.5 µM (≈ 22.4 µg/mL), the MIC (Candida tropicalis [14]) was 31.2 µM (≈ 11.2 µg/mL) and the MIC (Aspergillus fumigatus [15]) was 31.2 µM (≈ 11.2 µg/mL). The MIC (Lichtheimia corymbifera [16]) was 62.5 µM (≈ 22.4 µg/mL), the MIC [17] was 15.6 µM (≈ 5.61 µg/mL) and the MIC (Nakaseomyces glabratus [18]) was 125 µM (≈ 44.8 µg/mL). The MIC (Trichosporon beigelii [19]) was over 125 µM, the MIC (Candida albicans [20]) was 15.6 µM (≈ 5.61 µg/mL) and the MIC (Candida tropicalis [21]) was 125 µM (≈ 44.8 µg/mL). It also gave an MIC (Candida albicans [22]) of 31.2 µM (≈ 11.2 µg/mL), an MIC (Candida albicans [23]) of 1.95 µM (≈ 0.7 µg/mL) and an MIC [24] of 7.81 µM (≈ 2.8 µg/mL).
